# Laboratory results as given in publication PMC3114295 (Pain, 2011).
# Experiments:
# male Sprague Dawley rats = test: Bradykinin-induced thermal hyperalgesia, paw withdrawal latency; format: in vivo; conditions: rat hindpaw i.pl., JA-2 5 μM 25 μl 30 min before BK 0.1 μM 25 μl; n=6-10
# Outline: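 Male Sprague-Dawley rats (200-250 g), tested in the light phase after 30 min acclimation. Blinded Hargreaves thermal latency, with baseline set near 10 s and a 20 s cutoff, taken as the mean of triplicate readings at least 30 s apart. Intraplantar s.c. vehicle (50% DMSO/0.9% saline) or test compound (5 μM), 25 μl; latency read 30 min later. BK (0.1 or 1 μM, 25 μl) then injected into the same paw; latency read at 5 min.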
# EP24.15 = conditions: read-out: Ki for inhibiting EP24.15; cited from earlier work
# EP24.16 = conditions: EP24.15 preferentially over EP24.16; cited from earlier work
# [1] = prolonged incubation in various tissues; cited from earlier work
# [2] = cited from earlier work
Molecule,"effect on response to sub-threshold BK (0.1 μM), thermal hyperalgesia (male Sprague Dawley rats)",Ki (EP24.15),times more potent at inhibiting EP24.15 than EP24.16 (selectivity) (EP24.16),retention of activity after incubation in tissues (stability) [1],potentiation of antinociceptive effects of co-administered opioid peptides ([2]; co-administered with Met-enkephalin-Arg-Gly-Leu and dynorphin A1-8),"antinociception ([2]; intracerebroventricular administration, time and dose-dependent)"
C[C@H](NC(CCc1ccccc1)C(=O)O)C(=O)NC(C)(C)C(=O)N[C@@H](Cc1ccc(O)cc1)C(=O)Nc1ccc(C(=O)O)cc1 (stereo partly drawn) [JA-2],resulted in a nociceptive response,23 nM,20-30 fold,retains its activity after prolonged incubation in various tissues,–,–
"N-[1-(R,S)-carboxy-3-phenylpropyl]-Ala-Ala-Tyr-p-aminobenzoate [cFP]",–,–,–,–,potentiate the antinociceptive effects,significant antinociception
